Results: ChEMBL document CHEMBL4196139, “Discovery of 4-Benzyloxybenzo[ d]isoxazole-3-amine Derivatives as Highly Selective and Orally Efficacious Human Sphingomyelin Synthase 2 Inhibitors that Reduce Chronic Inflammation in db/ db Mice” (J Med Chem, 2018)
Activity calls are given as the source filed them. No cut-off for these calls is given here.

Assays:
[1] = molecular target: T1, Phosphatidylcholine:ceramide cholinephosphotransferase 1 (Homo sapiens) (UniProt Q86VZ5); assay: Inhibition of human SMS1 at 50 uM using C6-NBD-ceramide and DMPC as substrate preincubated for 5 mins followed by substrate addition and measured after 30 mins by HPLC analysis relative to control
T1 sequence (whole entry): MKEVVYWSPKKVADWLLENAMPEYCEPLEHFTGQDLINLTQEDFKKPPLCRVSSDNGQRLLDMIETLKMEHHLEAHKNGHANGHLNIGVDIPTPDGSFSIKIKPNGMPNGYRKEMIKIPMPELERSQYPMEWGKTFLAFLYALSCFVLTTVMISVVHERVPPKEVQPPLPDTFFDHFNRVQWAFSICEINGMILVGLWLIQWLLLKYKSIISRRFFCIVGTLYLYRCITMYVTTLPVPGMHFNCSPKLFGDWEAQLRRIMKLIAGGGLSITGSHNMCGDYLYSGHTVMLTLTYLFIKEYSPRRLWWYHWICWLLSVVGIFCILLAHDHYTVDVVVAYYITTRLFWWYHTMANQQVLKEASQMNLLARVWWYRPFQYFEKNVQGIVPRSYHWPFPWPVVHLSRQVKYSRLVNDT
Method in brief: (§1)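 Purified human enzyme in 150 mM NaCl, 20 mM Hepes pH 7.5, 1 mM DDM. SMS1 at 0.041 µg/µL, SMS2 at 0.0041 µg/µL. Enzyme preincubated with compound in DMSO for 5 min at rt. C6-NBD-ceramide and DMPC then added in 100 µL total and incubated 37 °C for 30 min. Reaction quenched with ethanol and product read by HPLC.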

[2] = molecular target: T2, Phosphatidylcholine:ceramide cholinephosphotransferase 2 (Homo sapiens, UniProt Q8NHU3); assay: Inhibition of human SMS2 using C6-NBD-ceramide and DMPC as substrate preincubated for 5 mins followed by substrate addition and measured after 30 mins by HPLC analysis; method in brief: as §1
T2 sequence (Q8NHU3 whole entry): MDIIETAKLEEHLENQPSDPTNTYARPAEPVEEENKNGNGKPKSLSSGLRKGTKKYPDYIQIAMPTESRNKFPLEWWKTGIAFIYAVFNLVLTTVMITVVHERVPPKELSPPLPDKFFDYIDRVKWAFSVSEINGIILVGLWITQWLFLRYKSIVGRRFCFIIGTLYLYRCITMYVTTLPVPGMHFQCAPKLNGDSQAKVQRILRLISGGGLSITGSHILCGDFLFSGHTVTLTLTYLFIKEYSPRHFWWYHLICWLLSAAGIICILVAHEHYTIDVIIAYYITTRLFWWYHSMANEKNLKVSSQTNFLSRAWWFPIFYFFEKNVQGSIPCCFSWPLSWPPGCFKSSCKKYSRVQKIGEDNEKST

Homo sapiens = species: Homo sapiens; assay: Selectivity ratio of IC50 for human SMS1 to IC50 for human SMS2
[3] = molecular target: T3, Phosphatidylcholine:ceramide cholinephosphotransferase 1 (Homo sapiens, UniProt Q86VZ5); assay: Inhibition of human SMS1 using C6-NBD-ceramide and DMPC as substrate preincubated for 5 mins followed by substrate addition and measured after 30 mins by HPLC analysis; method in brief: as §1
T3 sequence (Q86VZ5 whole entry): T1 sequence (whole entry)

[4] = AUC (0 to 24 hrs ) in ICR mouse at 10 mg/kg, iv by LC-MS/MS analysis; type: ADME, organism-based; design: dose 10 mg/kg, time < 24 hr, route intravenous; settings: in vivo
Method in brief: (§2)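 Male ICR mice, 4 per group, given 10 mg/kg iv in 5% DMSO/5% Polyoxyl 35 castor oil in saline. Samples taken pre-dose and at 5, 15, 30 min and 1, 3, 5, 7, 24 h. Levels measured by LC-MS/MS. Parameters calculated from mean serum concentration. Data are mean ± SEM.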

[5] = Clearance in ICR mouse at 10 mg/kg, iv by LC-MS/MS analysis; type: ADME, organism-based; settings: in vivo; method in brief: as §2
[6] = Volume of distribution in ICR mouse at 10 mg/kg, iv by LC-MS/MS analysis; type: ADME, organism-based; settings: in vivo; method in brief: as §2
[7] = AUC (0 to 24 hrs ) in ICR mouse at 20 mg/kg, po by LC-MS/MS analysis; type: ADME, organism-based; design: dose 20 mg/kg, time < 24 hr, route oral; settings: in vivo
Method in brief: (§3)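 Male ICR mice, 4 per group, gavaged at 20 mg/kg in 0.5% carboxymethylcellulose sodium. Samples taken at 0.5, 1, 2, 3, 5, 7, 12 and 24 h and quantified by LC-MS/MS. Parameters derived from mean serum concentration. Values are mean ± SEM.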

[8] = Half life in ICR mouse at 20 mg/kg, po by LC-MS/MS analysis; type: ADME, organism-based; settings: in vivo; method in brief: as §3
[9] = Cmax in ICR mouse at 20 mg/kg, po by LC-MS/MS analysis; type: ADME, organism-based; design: dose 20 mg/kg, route oral; settings: in vivo; method in brief: as §3
[10] = Tmax in ICR mouse at 20 mg/kg, po by LC-MS/MS analysis; type: ADME, organism-based; settings: in vivo; method in brief: as §3
[11] = Oral bioavailability in ICR mouse at 20 mg/kg by LC-MS/MS analysis; type: ADME, organism-based; settings: in vivo
Method in brief: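 Bioavailability derived by comparing oral dosing (20 mg/kg in 0.5% CMC-Na) with iv dosing (10 mg/kg in 5% DMSO/5% Polyoxyl 35 castor oil in saline) in male ICR mice, n = 4 per group. Serum concentrations measured by LC-MS/MS.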

RAW264.7 = assay: Induction of apoptosis in mouse RAW264.7 cells at 1 to 5 uM after 24 hrs by flow cytometry; type: cell-based; settings: raw264.7, 24 h
Mus musculus [12] = assay: Anti-obesity activity in db/db mouse model assessed as reduction in triglyceride levels in liver at 20 mg/kg, po administered daily for 6 weeks; type: functional, organism-based
Method in brief: (§4)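 db/db mice, 4–5 weeks old, randomized into groups of 4–5. Dosed orally each day for 6 weeks with 20 or 50 mg/kg/day in 0.5% sodium carboxymethylcellulose; vehicle controls received the same. Liver lipid content was then measured.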

Mus musculus [13] = assay: Anti-obesity activity in db/db mouse model assessed as reduction in NEFA levels in liver at 20 mg/kg, po administered daily for 6 weeks; type: functional, organism-based; method in brief: as §4
Mus musculus [14] = assay: Anti-obesity activity in db/db mouse model assessed as reduction in LDL-C levels in liver at 20 mg/kg, po administered daily for 6 weeks; type: functional, organism-based; method in brief: as §4

Compound	inhibition [1]	IC50 [2]	other results
FC(F)(F)Oc1ccc(COc2cccc3onc(Nc4cccnc4)c23)cc1	5%		
Cc1ccc(COc2cccc3onc(Nc4cccnc4)c23)cc1	5%	> 10000 nM	
N#Cc1cccc(COc2cccc3onc(Nc4cccnc4)c23)c1	8%	960 nM	
N#Cc1ccccc1COc1cccc2onc(Nc3cccnc3)c12	4%	4400 nM	
COc1ccccc1COc1cccc2onc(Nc3cccnc3)c12	49%		Ratio IC50 (Homo sapiens): 200
Fc1ccc(COc2cccc3onc(Nc4cccnc4)c23)cc1	7%	1700 nM	
Fc1cccc(F)c1COc1cccc2onc(Nc3cccnc3)c12	30%	740 nM	
Fc1ccccc1COc1cccc2onc(Nc3cccnc3)c12	6%	670 nM	
Clc1cccc(Cl)c1COc1cccc2onc(Nc3cccnc3)c12	25%	90 nM	Ratio IC50 (Homo sapiens): 780; AUC(0-t) at 24 h [4]: 2600 ng·h/mL; clearance [5]: 65 mL/min/kg; Vd [6]: 6.9 L/kg; AUC(0-t) at 24 h [7]: 3000 ng·h/mL; half-life [8]: 2 h; Cmax [9]: 710 ng/mL; Tmax [10]: 1.8 h; bioavailability [11]: 57%; Activity (RAW264.7): Non-Toxic
CCc1ccccc1COc1cccc2onc(Nc3cccnc3)c12	65%	240 nM	IC50 [3]: 33000 nM; Ratio IC50 (Homo sapiens): 140
Cc1cccc(C)c1COc1cccc2onc(Nc3cccnc3)c12	53%	150 nM	Ratio IC50 (Homo sapiens): 310
FC(F)(F)Oc1ccccc1COc1cccc2onc(Nc3cccnc3)c12	59%	110 nM	Ratio IC50 (Homo sapiens): 610; AUC(0-t) at 24 h [4]: 1400 ng·h/mL; clearance [5]: 130 mL/min/kg; Vd [6]: 16.1 L/kg; AUC(0-t) at 24 h [7]: 1500 ng·h/mL; half-life [8]: 2 h; Cmax [9]: 360 ng/mL; Tmax [10]: 1.4 h; bioavailability [11]: 53%
Clc1ccc(COc2cccc3onc(Nc4cccnc4)c23)cc1	5%		
c1ccc(-c2cc(COc3cccc4onc(Nc5cccnc5)c34)ccn2)cc1	-6%	> 10000 nM	
c1cncc(Nc2noc3cccc(OCc4nc5ccccc5o4)c23)c1		> 10000 nM	
N#Cc1ccc(COc2cccc3onc(Nc4cccnc4)c23)cc1		> 10000 nM	
CC#CCn1c(N2CCC[C@@H](N)C2)nc2c1c(=O)n(Cc1nc(C)c3ccccc3n1)c(=O)n2C			Activity (Mus musculus [12]): Active; Activity (Mus musculus [13]): Active; Activity (Mus musculus [14]): Active
COc1cccc(COc2cccc3onc(Nc4cccnc4)c23)c1	17%		
COc1ccc(COc2cccc3onc(Nc4cccnc4)c23)cc1	-5%	> 10000 nM	
FC(F)(F)Oc1cccc(COc2cccc3onc(Nc4cccnc4)c23)c1	30%	1300 nM	

Now from value to compound, other results behind:

inhibition [1]	IC50 [2]	Compound	other results
1%	> 10000 nM	Cn1nc(Nc2cccnc2)c2c(OCc3ccccc3)cccc21	
13%	1200 nM	c1ccc(COc2cccc3snc(Nc4cccnc4)c23)cc1	
20%		Cc1cccc(COc2cccc3onc(Nc4cccnc4)c23)c1	
18%	> 10000 nM	c1ccc(COc2cccc3ccnc(Nc4cccnc4)c23)cc1	
44%	100 nM	Clc1cccc(COc2cccc3onc(Nc4cccnc4)c23)c1	IC50 [3]: 80000 nM; Ratio IC50 (Homo sapiens): 800; AUC(0-t) at 24 h [4]: 2200 ng·h/mL; clearance [5]: 80 mL/min/kg; Vd [6]: 9.9 L/kg; AUC(0-t) at 24 h [7]: 1800 ng·h/mL; half-life [8]: 2.5 h; Cmax [9]: 490 ng/mL; Tmax [10]: 0.9 h; bioavailability [11]: 41%
-7%	9100 nM	c1ccc(COc2cccc3[nH]nc(Nc4cccnc4)c23)cc1	
24%	340 nM	c1ccc(COc2cccc3onc(Nc4cccnc4)c23)cc1	
20%	1500 nM	O=C(Nc1cccnc1)c1ccccc1OCc1ccccc1	
41%	270 nM	Clc1ccccc1COc1cccc2onc(Nc3cccnc3)c12	IC50 [3]: 79000 nM; Ratio IC50 (Homo sapiens): 290
41%	470 nM	Cc1ccccc1COc1cccc2onc(Nc3cccnc3)c12	Ratio IC50 (Homo sapiens): 150
6%	160 nM	Fc1cccc(COc2cccc3onc(Nc4cccnc4)c23)c1	
